What all share (type): functional, organism-based
Assay [1] concerns Human immunodeficiency virus 1. The assay can be described thus: Antiviral activity against HIV1 3B in MT4 cells. The conditions noted are these: Human immunodeficiency virus 1, 3B. Summed up: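 MT4 T-cell line infected with HIV-1 IIIB (from H9/HTLV-IIIB supernatants) at 100× the inoculum giving 50% growth reduction; incubated 5 days with a range of compound concentrations. Virus cytopathic effect read by MTS staining; IC50 taken as mean of one triplicate experiment. Cytotoxicity measured in parallel on uninfected cells.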

For assay [2], the system named is Human immunodeficiency virus 1. The assay can be described thus: Antiviral activity against HIV1 HxB2 using HeLa MAGI assay. The conditions noted are these: Human immunodeficiency virus 1, HxB2. Summed up:
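HeLa CD4-LTR-β-gal cells infected with HxB2 (from molecular clone pHxB2-D) or isogenic RT mutants; HIV-LTR-driven β-galactosidase quantified with chemiluminescent substrate 3 days post-infection. IC50 is the concentration inhibiting 50% of signal relative to untreated controls. Cytotoxicity measured in parallel by CellTiter96.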

In assay [3] the test system is Human immunodeficiency virus 1. The assay can be described thus: Antiviral activity against HIV1 Y181C mutant using HeLa MAGI assay. To be noted: Human immunodeficiency virus 1, Y181C. Summed up:
(§1)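 HeLa CD4-LTR-β-gal cells infected with isogenic recombinant HIV-1 built on the HxB2 backbone and carrying the RT mutation (K103N, V106A or Y181C). Infection was read by a chemiluminescent β-galactosidase signal 3 days after infection. The IC50 is the concentration giving 50% inhibition of the signal relative to untreated controls. Cytotoxicity was run in parallel by CellTiter96; highest concentration mostly 0.5 µM.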

In assay [4] the test system is Human immunodeficiency virus 1. As to the kind of experiment: Antiviral activity against HIV1 K103N mutant using HeLa MAGI assay. To be noted: Human immunodeficiency virus 1, K103N. The method, boiled down: as §1
In assay [5] the test system is Human immunodeficiency virus 1. As to the kind of experiment: Antiviral activity against HIV1 V106A mutant using HeLa MAGI assay. The conditions noted are these: Human immunodeficiency virus 1, V106A. The method, boiled down: as §1

The structures appear in SMILES notation.

By IC50 is commonly meant the concentration that inhibits the measured activity by half. A low value points to inhibition by little substance.

For the molecule `Cc1ccccc1NC(=O)COc1ccc(Cl)cc1C(=O)c1cc(F)cc(F)c1`, the IC50 in assay [1] amounted to 25 nM; in assay [2], 8 nM; in assay [3] it was 25 nM; in assay [4], 38 nM.

For the molecule `Cc1cc(C#N)cc(C(=O)c2cc(Cl)ccc2OCC(=O)Nc2ncc(S(N)(=O)=O)cc2C)c1`, the concentration for half-maximal inhibition (IC50) in assay [4] worked out at 93 nM.

On to `Cc1cc(S(N)(=O)=O)ccc1NC(=O)COc1ccc(Cl)cc1C(=O)c1cc(Cl)cc(Br)c1`, for which the IC50 in assay [5] came out at 13 nM; in assay [3] it was 6.9 nM; in assay [4], 6.1 nM.

With `Cc1cc(S(N)(=O)=O)ccc1NC(=O)COc1ccc(Cl)cc1C(=O)c1cc(F)cc(C(F)(F)F)c1`, the IC50 in assay [1] came to 1 nM; in assay [2], 1.4 nM; in assay [5], 10.5 nM; in assay [3], 2.9 nM; in assay [4], 2 nM.

Turning to `COc1ccc(NC(=O)COc2ccc(Cl)cc2C(=O)c2cc(F)cc(F)c2)cn1`, the IC50 in assay [4] came to 72 nM.

In the case of `Cc1cc(S(N)(=O)=O)ccc1NC(=O)COc1ccc(Cl)cc1C(=O)c1cc(Cl)cc(C#N)c1`, the IC50 in assay [5] was 3.4 nM; in assay [3] it was 0.7 nM; in assay [4], 1 nM.

Regarding `Cc1cc(C#N)cc(C(=O)c2cc(Cl)ccc2OCC(=O)Nc2ccc(S(N)(=O)=O)cc2C)c1`, the IC50 in assay [5] came out at 1.4 nM; in assay [3] it was 1.9 nM; in assay [4] it was 0.9 nM.

Regarding `CCN(CC)CCCNc1ccc(NC(=O)COc2ccc(Cl)cc2C(=O)c2cc(F)cc(F)c2)c(C)c1`, the IC50 is 41 nM in assay [1] and 96 nM in assay [4].

Turning to `Cc1cc(N2CC[S+]([O-])CC2)ccc1NC(=O)COc1ccc(Cl)cc1C(=O)c1cccc(C#N)c1`, the IC50 in assay [3] worked out at 6 nM; in assay [4] it was 5 nM.

Turning to `Cc1cc(NCCCn2ccnc2)ccc1NC(=O)COc1ccc(Cl)cc1C(=O)c1cc(F)cc(F)c1`, the IC50 in assay [1] came out at 37 nM; in assay [4], 158 nM.

On to `Cc1cc(OCCCNC(N)=O)ccc1NC(=O)COc1ccc(Cl)cc1C(=O)c1cc(F)cc(C(F)(F)F)c1`, for which the half-inhibitory concentration (IC50) in assay [1] worked out at 6 nM; in assay [2], 4 nM; in assay [3] it was 10 nM; in assay [4], 4 nM.

Take `Cc1cc(S(N)(=O)=O)ncc1NC(=O)COc1ccc(Cl)cc1C(=O)c1cc(Cl)cc(C#N)c1`: the IC50 in assay [5] was 10 nM; in assay [3] it was 2 nM; in assay [4] it was 5 nM.

Consider `Cc1cc(N2CC[S+]([O-])CC2)ccc1NC(=O)COc1ccc(Cl)cc1C(=O)c1ccccc1C#N`, for which the values for the IC50 in assay [5], in assay [3] and in assay [4] were 2000 nM, 700 nM and 155 nM, respectively.

Turning to `O=C(COc1ccc(Cl)cc1C(=O)c1cc(F)cc(F)c1)Nc1ccc(Cl)nc1`, in assay [4], the concentration for half-maximal inhibition (IC50) came to 67 nM.

Turning to `Cc1cc(N2CC[S+]([O-])CC2)ccc1NC(=O)COc1ccc(Cl)cc1C(=O)c1ccc(C#N)cc1`, the IC50 stood at 1400 nM in assay [5], 355 nM in assay [3] and 44 nM in assay [4].

For the molecule `Cc1cc(S(N)(=O)=O)ccc1NC(=O)COc1ccc(Cl)cc1C(=O)c1cc(C#N)cc(C(F)(F)F)c1`, the IC50 in assay [5] came out at 5.6 nM; in assay [3], 2 nM; in assay [4], 1.1 nM.

As for `Cc1cc(S(N)(=O)=O)ccc1NC(=O)COc1ccc(Cl)cc1C(=O)c1cc(N)cc(C#N)c1`, the results for the IC50 in assay [5], in assay [3] and in assay [4] were 18 nM, 450 nM and 140 nM, respectively.

In the case of `O=C1Nc2ccc(Cl)cc2C(C#CC2CC2)(C(F)(F)F)O1` (single isomer, unassigned) [EFAVIRENZ], the IC50 in assay [5] is 1.8 nM; in assay [3], 1.6 nM; in assay [4], 25 nM.

`Cc1cc(Cl)cc(C(=O)c2cc(Cl)ccc2OCC(=O)Nc2ccc(S(N)(=O)=O)cc2C)c1`: the IC50 was found to be 9.4 nM in assay [5], 3.3 nM in assay [3] and 3.6 nM in assay [4].

As for `Cc1cc(S(=O)(=O)N(C)C)ccc1NC(=O)COc1ccc(Cl)cc1C(=O)c1cc(F)cc(C(F)(F)F)c1`, the IC50 in assay [1] came out at 10 nM; in assay [2] it was 8 nM; in assay [4], 6 nM.

`Cc1cc(C#N)cc(C(=O)c2cc(Cl)ccc2OCC(=O)Nc2cnc(S(N)(=O)=O)cc2C)c1`: the IC50 in assay [5] was found to be 2 nM; in assay [3], 4 nM; in assay [4], 7 nM.

For the molecule `Cc1cc(N2CC[S+]([O-])CC2)ccc1NC(=O)COc1ccc(Cl)cc1C(=O)c1ccccc1`, the IC50 in assay [5] was 1400 nM; in assay [3], 150 nM; in assay [4] it was 100 nM.

On to `Cc1nc(S(N)(=O)=O)ccc1NC(=O)COc1ccc(Cl)cc1C(=O)c1cc(Cl)cc(C#N)c1`, for which the IC50 worked out at 7 nM in assay [5], 3 nM in assay [3] and 3 nM in assay [4].

Turning to `Cc1cc(OCCCS(N)(=O)=O)ccc1NC(=O)COc1ccc(Cl)cc1C(=O)c1cc(F)cc(C(F)(F)F)c1`, the IC50 in assay [1] was found to be 7 nM; in assay [2], 3 nM; in assay [3], 6 nM; in assay [4], 4 nM.

Turning to `Cc1cc(S(N)(=O)=O)ccc1NC(=O)COc1ccc(Cl)cc1C(=O)c1cc(Br)cc(C(F)(F)F)c1`, the results for the IC50 in assay [5], in assay [3] and in assay [4] were 18 nM, 290 nM and 93 nM, respectively.

Take `Cc1cc(S(N)(=O)=O)ccc1NC(=O)COc1ccc(Cl)cc1C(=O)c1cccc(C#N)c1`: the half-inhibitory concentration (IC50) is 30 nM in assay [5], 1.5 nM in assay [3] and 1.5 nM in assay [4].

For `Cc1cc(NCCCN2CCCC2)ccc1NC(=O)COc1ccc(Cl)cc1C(=O)c1cc(F)cc(F)c1`, the half-inhibitory concentration (IC50) in assay [1] worked out at 18 nM; in assay [4] it was 109 nM.

On to `Cc1cc(C)cc(C(=O)c2cc(Cl)ccc2OCC(=O)Nc2ccc(S(N)(=O)=O)cc2C)c1`, for which the results for the IC50 in assay [5], in assay [3] and in assay [4] were 4.2 nM, 3 nM and 3.3 nM, respectively.

Take `Cc1cc(NC(=O)CCN2CCOCC2)ccc1NC(=O)COc1ccc(Cl)cc1C(=O)c1cc(F)cc(F)c1`: the IC50 in assay [1] came out at 5 nM; in assay [4], 9 nM.

Regarding `CNS(=O)(=O)c1ccc(NC(=O)COc2ccc(Cl)cc2C(=O)c2cc(F)cc(C(F)(F)F)c2)c(C)c1`, the IC50 in assay [1] stood at 8 nM; in assay [2] it was 3 nM; in assay [4], 2 nM.

With `Cc1cc(C#N)cc(C(=O)c2cc(Cl)ccc2OCC(=O)Nc2ccc(S(N)(=O)=O)nc2C)c1`, the IC50 was 3 nM in assay [5], 4 nM in assay [3] and 6 nM in assay [4].

As to `COc1cc(OC)cc(C(=O)c2cc(Cl)ccc2OCC(=O)Nc2ccc(S(N)(=O)=O)cc2C)c1`, the values for the IC50 in assay [5], in assay [3] and in assay [4] were 500 nM, 13 nM and 370 nM, respectively.

Consider `Cc1ccnc2c1NC(=O)c1cccnc1N2C1CC1` [NEVIRAPINE], for which the IC50 amounted to 8200 nM in assay [5], 10300 nM in assay [3] and 5800 nM in assay [4].

For the origin of these results see ChEMBL document CHEMBL1147746, “Structure-activity relationship studies of novel benzophenones leading to the discovery of a potent, next generation HIV nonnucleoside reverse transcriptase inhibitor” (J Med Chem, 2006).
